Key:
[1] = species on record: Mus musculus; experiment: Analgesic activity determined in mice using the Bradykinin-induced Writhing test; type: functional
How it was run: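 Male CD1 mice (15–20 g), test drug given orally 15 min before bradykinin ip (4 μg in 0.2 mL sterile water), then a second bradykinin injection (0.2 μg/0.1 mL) 15 min later. Writhing was scored over the next 10 min, with control groups of 10 mice. ED50 was derived by log-probit analysis from at least five doses, with 95% limits.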

[2] = system: Mus musculus; experiment: (§1) Hepatotoxicity in Swiss-Webster Mice Caused by compound at 400 mg/kg (i.p.) dose; type: functional; conditions: route intraperitoneal
How it was run: (§2)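 Male Swiss-Webster mice (20 g), groups of 10, were given a single ip dose of drug in saline with no pretreatment. Survivors were decapitated at 24 h and counted. Plasma ALT was measured, and liver sections (formalin-fixed, paraffin, H&E) were scored for necrosis severity in survivors. Values are means ± SE.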

[3] = system: Mus musculus; experiment: (§3) Hepatotoxicity in Swiss-Webster Mice Caused by compound at 750 mg/kg (i.p.) dose; type: functional; conditions: route intraperitoneal; how it was run: as §2
[4] = system: Mus musculus; experiment: as §1; type: functional, organism-based; design: dose 400 mg/kg; how it was run: as §2
[5] = system: Mus musculus; experiment: as §3; type: functional, organism-based; design: dose 750 mg/kg; how it was run: as §2
[6] = system: Mus musculus; experiment: Hepatotoxicity in Swiss-Webster Mice Caused by compound at 400 mg/kg (i.p.) dose; 9/10; type: functional; conditions: route intraperitoneal; how it was run: as §2
[7] = (§4) Hepatotoxicity in Swiss-Webster Mice Caused by compound at 400 mg/kg (i.p.) (phenobarbital pretreated animals)dose; type: functional, Mus musculus; conditions: route intraperitoneal
How it was run: (§5)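 Male Swiss-Webster mice (20 g), groups of 10. Sodium phenobarbital (80 mg/kg ip) was given 72, 60, 48 and 24 h before drug, then drug ip in saline. At 24 h: survivors counted, plasma ALT measured, and H&E liver sections scored for necrosis in survivors. Values are means ± SE.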

[8] = system: Mus musculus; experiment: as §4; type: functional, organism-based; design: dose 400 mg/kg; how it was run: as §5
[9] = (§6) Hepatotoxicity in Swiss-Webster Mice Caused by compound at 400 mg/kg (i.p.) (cobaltous chloride pretreated animals)dose; type: functional, Mus musculus; conditions: route intraperitoneal
How it was run: (§7)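 Male Swiss-Webster mice (20 g), groups of 10. Cobaltous chloride (30 mg/kg ip) was given 48, 36, 24 and 12 h before drug, then drug ip in saline. At 24 h: survivors counted, plasma ALT measured, and H&E liver sections scored for necrosis in survivors. Values are means ± SE.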

[10] = system: Mus musculus; experiment: Hepatotoxicity in Swiss-Webster Mice Caused by compound at 750 mg/kg (i.p.) dose; 4/10; type: functional; conditions: route intraperitoneal; how it was run: as §2
[11] = system: Mus musculus; experiment: Hepatotoxicity in Swiss-Webster Mice Caused by compound at 1000 mg/kg (i.p.) (pipernonyl butoxide pretreated animals)dose; type: functional, organism-based; design: dose 1000 mg/kg
How it was run: (§8)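 Male Swiss-Webster mice (20 g), groups of 10. Piperonyl butoxide (neat, single 1360 mg/kg ip dose) was given 30 min before drug, then drug ip in saline. At 24 h: survivors counted, plasma ALT measured, and H&E liver sections scored for necrosis in survivors. Values are means ± SE.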

[12] = system: Mus musculus; experiment: Hepatotoxicity in Swiss-Webster Mice Caused by compound at 400 mg/kg (i.p.) (pipernonyl butoxide pretreated animals)dose; 9/10; type: functional; conditions: route intraperitoneal; how it was run: as §8
[13] = system: Mus musculus; experiment: as §6; type: functional, organism-based; design: dose 400 mg/kg; how it was run: as §7
[14] = Hepatotoxicity in Swiss-Webster Mice Caused by compound at 400 mg/kg (i.p.) (cobaltous chloride pretreated animals)dose; 8/10; type: functional, Mus musculus; conditions: route intraperitoneal; how it was run: as §7
[15] = Hepatotoxicity in Swiss-Webster Mice Caused by compound at 400 mg/kg (i.p.) (phenobarbital pretreated animals)dose; 4/10; type: functional, Mus musculus; conditions: route intraperitoneal; how it was run: as §5
[16] = system: Mus musculus; experiment: Hepatotoxicity in Swiss-Webster Mice Caused by compound at 400 mg/kg (i.p.) (pipernonyl butoxide pretreated animals)dose; type: functional; conditions: route intraperitoneal; how it was run: as §8

CC(=O)Nc1ccc(O)c(C)c1
ED50 [1]: 94.6 mg/kg | Hepatic necrosis in survivors [2]: 1 | Hepatic necrosis in survivors [3]: 2.75 | Plasma ALT at 24 h [4]: 1080 mU ml-1 | Plasma ALT at 24 h [5]: 3250 mU ml-1 | Survivors at 24 h [6]: 9 | Hepatic necrosis in survivors [7]: 3.5 | Plasma ALT at 24 h [8]: 5130 mU ml-1 | Hepatic necrosis in survivors [9]: 0.56 | Survivors at 24 h [10]: 4 | Plasma ALT at 24 h [11]: 83 mU ml-1 | Survivors at 24 h [12]: 9 | Plasma ALT at 24 h [13]: 345 mU ml-1 | Survivors at 24 h [14]: 8 | Survivors at 24 h [15]: 4 | Hepatic necrosis in survivors [16]: 0

Source: ChEMBL document CHEMBL1123436, “Comparative toxicities and analgesic activities of three monomethylated analogues of acetaminophen” (J Med Chem, 1986)
